This is an account of results in ChEMBL document CHEMBL4130436, “Meroterpenoids from a Medicinal Fungus Antrodia cinnamomea” (2017).

Assay [1] has as its system A549. Briefly: Growth inhibition of human A549 cells after 48 hrs by SRB assay. It counts as functional. Particulars: A549, 48 h. Summed up: (§1)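 Cells (from ATCC) grown in RPMI-1640 with 10% FBS and penicillin/streptomycin/amphotericin B, 37 °C, 5% CO2. Seeded overnight, then exposed to various compound concentrations for 48 h. A time-zero plate fixed with 10% TCA at dosing. After treatment, cells fixed with 10% TCA, stained with 0.4% SRB in 1% acetic acid, lysed in 10 mM Trizma base, A515 read. GI50 = concentration giving 50% reduction of the control protein increase.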

Assay [2] has as its system PC-3. The assay can be described thus: Growth inhibition of human PC3 cells after 48 hrs by SRB assay. Type of assay: functional. Particulars: PC-3, 48 h. Put shortly:
as §1
Background: In SRB staining, fixed cells bind dye roughly in proportion to their protein.

With `COC1=C(O)[C@H](O)[C@H](C/C=C(\C)CC/C=C(\C)C[C@H](O)/C=C(\C)CO)[C@@H](C)C1=O`, the GI50 in assay [1] and in assay [2] was greater than 30 µM in each case.
`COC1=C(OC)[C@H](OC(C)=O)[C@H](C/C=C(\C)CC/C=C(\C)C[C@H](O)/C=C(\C)C(=O)O)[C@@H](C)C1=O`: the GI50 in assay [1] and in assay [2] was greater than 30 µM each time.
Turning to `COC1=C(OC)[C@H](O)[C@H](C/C=C(\C)CC/C=C(\C)CCC=C(C)C)[C@@H](C)C1=O` [ANTROQUINONOL], the GI50 amounted to 5.7 µM in assay [1] and 13.5 µM in assay [2].
For the compound `COC1=CC(=O)C(C/C=C(\C)CC/C=C(\C)CCC=C(C)C)=C(C)C1=O`, the GI50 in assay [1] and in assay [2] was greater than 30 µM throughout.
On to `COC1=C(OC)[C@H](OC(C)=O)[C@H](C/C=C(\C)CC/C=C(\C)C[C@H](O)C=C(C)C)[C@@H](C)C1=O`, for which the figures for the GI50 in assay [1] and in assay [2] were 20.7 µM and greater than 30 µM, respectively.
In the case of `COC1=C(OC)C(=O)C(C/C=C(\C)CC/C=C(\C)CCC=C(C)C)=C(C)C1=O`, the GI50 in assay [1] and in assay [2] was greater than 30 µM each time.
For the compound `O=c1[nH]cc(F)c(=O)[nH]1` [FLUOROURACIL], the GI50 in assay [1] was 4.2 µM; in assay [2] it was 11.7 µM.
The corresponding values for `COc1cc2c(c(C)c1O)C=C[C@](C)(CC/C=C(\C)CCC=C(C)C)O2` are greater than 30 µM and greater than 30 µM.
The corresponding values for `COC1=C(OC)[C@H](O)[C@H](C/C=C(\C)CC/C=C(\C)CCCC(C)CO)[C@@H](C)C1=O` (stereo not given in full) are 7.1 µM and greater than 30 µM.
For `COC1=C[C@H](O)[C@H](C/C=C(\C)CC/C=C(\C)C[C@H](O)/C=C(\C)CO)[C@@H](C)C1=O`, in that order: greater than 30 µM and greater than 30 µM.
`COC1=C(OC)[C@H](OC(C)=O)[C@H](C/C=C(\C)CC/C=C(\C)C[C@H](O)/C=C(\C)CO)[C@@H](C)C1=O`: the results for the 50% growth inhibitory concentration (GI50) in assay [1] and in assay [2] were 29 µM and greater than 30 µM, respectively.
For the compound `COC1=C(OC)[C@H](O)[C@H](C/C=C(\C)CC/C=C(\C)C/C=C/C(C)(C)O)[C@@H](C)C1=O`, the values for the GI50 in assay [1] and in assay [2] were 23.8 µM and greater than 30 µM, respectively.
For `COC1=C[C@H](O)[C@H](C/C=C(\C)CC/C=C(\C)CCC=C(C)C)[C@@H](C)C1=O`, in that order: 16.4 µM and greater than 30 µM.
The corresponding values for `COC1=C(OC)C(=O)C(C/C=C(\C)CC/C=C(\C)C[C@H](O)C=C(C)C)=C(C)C1=O` are greater than 30 µM and greater than 30 µM.
For the compound `COC1=C[C@H](O)[C@H](C/C=C(\C)CC/C=C(\C)C[C@@H]2C[C@@H](C)C(=O)O2)[C@@H](C)C1=O`, the GI50 in assay [1] and in assay [2] was greater than 30 µM throughout.
Consider `COC1=C(OC)[C@H](O)[C@H](C/C=C(\C)CC/C=C(\C)C[C@@H]2C[C@@H](C)C(=O)O2)[C@@H](C)C1=O`, for which the GI50 in assay [1] was 14.1 µM; in assay [2] it was greater than 30 µM.
Consider `COC1=C(OC)[C@H](O)[C@H](C/C=C(\C)CC/C=C(\C)C[C@H](O)C=C(C)C)[C@@H](C)C1=O`, for which the GI50 in assay [1] was 9.6 µM; in assay [2] it was greater than 30 µM.
The corresponding values for `COC1=C(OC)[C@H](OC(C)=O)[C@H](C/C=C(\C)CC/C=C(\C)C[C@@H]2C[C@@H](C)C(=O)O2)[C@@H](C)C1=O` are 11.3 µM and greater than 30 µM.
For `COC1=C(OC)[C@H](O)[C@H](C/C=C(\C)CC/C=C(\C)C[C@H](O)/C=C(\C)CO)[C@@H](C)C1=O`, in that order: 12 µM and greater than 30 µM.
For `COC1=C(OC)[C@H](O)[C@H](C/C=C(\C)CC/C=C(\C)CC/C=C(\C)CO)[C@@H](C)C1=O`, the GI50 in assay [1] is 8.2 µM; in assay [2] it was greater than 30 µM.

For orientation: GI50 means the concentration at which growth is held to half of that of the control.
